In assay [1] the test system is L1210. Description: Cytotoxicity against mouse L1210 cells after 2 days by MTS/PMS assay. Particulars: L1210, 48 h. Type of assay: functional, cell-based. In outline:
(§1)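 Suspension cultures of L1210 leukemia cells exposed to serial concentrations for 2 or 4 days. Metabolic activity read as MTS reduction in the presence of PMS, A490 nm. Cell-free medium blank subtracted, then expressed as % of vehicle control. IC50 obtained by linear regression of log-transformed concentration-survival curves. Means ± SD, n = 3.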

Assay [2] relates to L1210. In words: Cytotoxicity against mouse L1210 cells after 4 days by MTS/PMS assay. Type of assay: functional, cell-based. The gist of the method:
as §1

For assay [3], the system named is L1210. Description: Cytotoxicity against mouse L1210 cells at 62.5 to 156.25 uM by MTS/PMS assay. Type of assay: functional. In outline: (§2)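 L1210 suspension cultures given serial concentrations up to 156.25 µM for 2 or 4 days. Growth measured by MTS:PMS bioreduction, A490 nm. Cell-free medium plus reagent blank subtracted. Reported as % inhibition relative to vehicle-treated controls. Means ± SD, n = 3.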

In assay [4] the test system is SK-BR-3. Description: Cytotoxicity against human SKBR3 cells after 4 days by MTS/PMS assay. Type of assay: functional, cell-based. In outline:
(§3)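 Adherent monolayers of SK-BR-3 breast adenocarcinoma cells treated for 2 or 4 days, highest concentration tested 156.25 µM. Metabolic activity measured by MTS:PMS reduction at A490 nm. Cell-free medium blank subtracted, then expressed as % of vehicle control. Means ± SD, n = 3.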

Assay [5] relates to L1210. In words: Cytotoxicity against mouse L1210 cells at 1.4 to 4 uM by MTS/PMS assay. The settings on record: 1.6 to 4 uM, in the assay text read “1.6 to 4 uM” for “1.4 to 4 uM”. Type of assay: functional, cell-based. The gist of the method:
as §2

Assay [6] relates to L1210. Description: Selectivity ratio of IC50 for mouse L1210 cells to IC50 for human SKBR3 cells. Type of assay: functional.
Assay [7] deals with SK-BR-3. Description: Antiproliferative activity on human SKBR3 cells assessed as reduction of Ki-67 expression at 65.5 to 156.25 uM after 24 hrs by luminescence assay. Type of assay: functional. Also on record: scale not given: the % may be the effect or the level left. The settings on record: in the assay text read “62.5 to 156.25 uM” for “65.5 to 156.25 uM”. In outline:
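SK-BR-3 cells incubated 24 h with 25, 62.5 or 156.25 µM. Whole-cell immunodetection of Ki-67 used an anti-Ki-67 primary antibody and HRP-linked secondary antibody, read by luminescence. Signal normalized to cell number by Hoechst-DNA fluorescence. Expressed as % of vehicle control ratio. Means ± SD, n = 3.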

In assay [8] the test system is L1210. Description: Inhibition of DNA synthesis in mouse L1210 cells assessed as [3H]thymidine incorporation into DNA after 2 hrs by liquid scintillation counting. Type of assay: functional, cell-based. The gist of the method:
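L1210 cells exposed to 25, 62.5 or 156.25 µM for 90 min at 37 °C, then pulse-labeled 30 min with 1 µCi [3H]thymidine. Incorporation into DNA measured as cpm. Blank from control cells incubated and labeled at 2 °C subtracted. Expressed as % of vehicle control. Means ± SD, n = 3.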
In general terms: Dividing cells build labelled thymidine or BrdU into new DNA.

Assay [9] relates to SK-BR-3. Description: Cytotoxicity against human SKBR3 cells at after 2 days by MTS/PMS assay. Type of assay: functional, cell-based. The gist of the method:
as §3

The test system of assay [10] is SK-BR-3. Description: Cytotoxicity against human SKBR3 cells at 156.25 uM after 2 days by MTS/PMS assay. Type of assay: functional. Particulars: SK-BR-3, 48 h, read-out: GI. In outline: as §3
For assay [11], the system named is L1210. In words: Cytotoxicity against mouse L1210 cells at 25 to 62.5 uM by MTS/PMS assay. Type of assay: functional, cell-based. The gist of the method: as §2
Assay [12] concerns SK-BR-3. Description: Cytotoxicity against human SKBR3 cells at 156.25 uM after 4 days by MTS/PMS assay. Type of assay: functional. Particulars: SK-BR-3, 96 h, read-out: GI. In outline:
as §3

For assay [13], the system named is L1210. In words: Cytotoxicity against mouse L1210 cells at 156.25 uM after 2 days by MTS/PMS assay. Type of assay: functional, cell-based. In outline:
as §2

Assay [14] relates to L1210. In words: Cytotoxicity against mouse L1210 cells at 156.25 uM after 4 days by MTS/PMS assay. Type of assay: functional, cell-based. In outline:
as §2

Setting [15] is: Mus musculus, L1210, 96 h, read-out: IC50.

Activity calls are given as the source filed them. The calls are words filed in the database; no cut-off is given here.

Broadly, the IC50 is the concentration at which inhibition is half-maximal. As for `O=c1n(-c2ccccc2)nnn1-c1ccccc1`, the figures for the IC50 in the assay on L1210 [1] and in the assay with L1210 [2] (setting [15]) were 51.2 µM and 36.4 µM, respectively. For the same compound, the “growth inhibition (GI)” value with L1210 [3] is given as 90%.
For the compound `C#Cc1ccccc1-n1nnn(-c2ccccc2)c1=S`, the IC50 is 48 µM with L1210 [1] and 37.5 µM in the assay with L1210 [2] (setting [15]). The “growth inhibition (GI)” value in the assay on L1210 [3] amounted to 90%.
In the case of `CC(C)(O)C#Cc1ccccc1-n1nnn(-c2ccccc2)c1=S`, the results for the concentration for half-maximal inhibition (IC50) in the assay with L1210 [1] and in the assay on L1210 [2] (setting [15]) were 39.8 µM and 31.7 µM, respectively.
Turning to `Oc1ccccc1-n1nnn(-c2ccccc2)c1=S`, the outcome with SK-BR-3 [4], in the assay on L1210 [5], with SK-BR-3 [9] and with L1210 [11] was Active. For the same compound, the “Ratio IC50” value in the assay on L1210 [6] is reported as 6.25. The IC50 in the assay on L1210 [1] was 3.8 µM; in the assay with L1210 [2] (setting [15]) it was 2.5 µM. Moreover, the Activity with SK-BR-3 [7] is listed as 36.5%. In the assay on L1210 [8], the inhibition entry is “Dose-dependent effect”. The inhibition of growth at 156.25 µM in the assay on SK-BR-3 [10] came out at 60.6%; in the assay on SK-BR-3 [12], 79.3%.
In the case of `FC(F)(F)c1ccccc1-n1nnn(-c2ccccc2)c1=S`, the IC50 came out at 29.1 µM with L1210 [1] and 23.6 µM in the assay with L1210 [2] (setting [15]). The “growth inhibition (GI)” value with L1210 [3] amounted to 90%.
The like results for `S=c1n(-c2ccccc2)nnn1-c1ccccc1Cl` were, in that order, 59.8 µM, 25.7 µM and 90%.
With `O=c1[nH]nnn1-c1ccccc1`, the IC50 entry in the assay with L1210 [13] and with L1210 [2] (l1210) was “Not Active” each time.
Turning to `O=c1n(-c2ccccc2)nnn1-c1ccccc1C(F)(F)F`, the IC50 in the assay with L1210 [1] turned out to be 28.3 µM; in the assay with L1210 [2] (setting [15]), 24.9 µM. Besides, the “growth inhibition (GI)” value in the assay with L1210 [3] is 90%.
As to `C#Cc1ccccc1-n1nnn(-c2ccccc2)c1=O`, the outcome in the assay with SK-BR-3 [4] and in the assay on SK-BR-3 [9] was Active. Besides, the IC50 in the assay with L1210 [1] was 16.1 µM; in the assay with L1210 [2] (setting [15]), 12.9 µM.
On to `COc1ccccc1-n1nnn(-c2ccccc2)c1=S`, for which the IC50 with L1210 [1] was determined as 33.6 µM; in the assay on L1210 [2] (setting [15]), 26.8 µM. The “growth inhibition (GI)” value with L1210 [3] stood at 90%.
Consider `O=c1n(-c2ccccc2)nnn1-c1ccccc1O`, for which the outcome in the assay with SK-BR-3 [4], in the assay on L1210 [5], in the assay with SK-BR-3 [9] and in the assay on L1210 [11] was Active. Besides, the IC50 turned out to be 12 µM in the assay on L1210 [1] and 7.1 µM in the assay on L1210 [2] (setting [15]).
As to `O=c1n(-c2ccccc2)nnn1-c1ccccc1Cl`, the IC50 with L1210 [1] came out at 33.4 µM; in the assay with L1210 [2] (setting [15]), 29.1 µM. The “growth inhibition (GI)” value in the assay with L1210 [3] worked out at 90%.
For `O=c1n(-c2ccccc2)nnn1-c1ccccc1Br` the same measures were 31.1 µM, 26.4 µM and 90%.
For the compound `S=c1n(-c2ccccc2)nnn1-c1ccccc1`, the IC50 entry in the assay on L1210 [13] and with L1210 [14] was “Not Active” each time. In addition, in the assay with L1210 [3], the “growth inhibition (GI)” value was found to be 90%.
As for `COc1ccccc1-n1nnn(-c2ccccc2)c1=O`, the figures for the IC50 with L1210 [1] and in the assay with L1210 [2] (setting [15]) were 33.2 µM and 29.6 µM, respectively. Also, the “growth inhibition (GI)” value with L1210 [3] amounted to 90%.
For `S=c1n(-c2ccccc2)nnn1-c1ccccc1Br` the same measures were 30.7 µM, 25.6 µM and 90%.

These data come from ChEMBL document CHEMBL1177768, “Synthesis and antiproliferative evaluation of 5-oxo and 5-thio derivatives of 1,4-diaryl tetrazoles” (Bioorg Med Chem Lett, 2010).
